Series [1] in a line: melting temperature; fluorescence melt of hairpins on a sequencing array, two-state fit, raised by 9.35 °C to match UV melts. The note with it: sodium 0.088 M. The method in brief: (§1)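 With Cy3 and quencher oligos annealed, library hairpins on a sequenced MiSeq flow cell were imaged for Cy3 fluorescence in 50 mM Na-HEPES pH 8.0, 25 mM NaCl, in 2.5 °C steps up to 60 °C. Melting temperature and folding enthalpy were derived from bootstrapped two-state fits of signals normalised to pre-quench Cy3 and to control constructs. Four replicates were combined by inverse variance, with fitted temperatures raised by 9.35 °C to match UV melts.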

Series [2] is described as follows: folding enthalpy; higher = less favourable; fluorescence melt of hairpins on a sequencing array, two-state fit. As to conditions: sodium 0.088 M. The method in brief:
as §1

Turning to GATCCCAGGCGGGATC ((((((....)))))), the Tm in series [1] came to 61.1 °C. In series [2], the folding enthalpy was -34 kcal/mol.
As for CGACCGGAAACGGATCG ((((((....))).))), in series [1], the Tm was 48.5 °C. Moreover, in series [2], the folding enthalpy was -33.3 kcal/mol.
With GATCAAACTTTTGATC ((((((....)))))), the Tm in series [1] was 45.9 °C. Moreover, the folding enthalpy in series [2] was -27.9 kcal/mol.
For GCTCCCGAAAGGGCAAGC ((((((....)))..))), in that order: 42.2 °C and -15.9 kcal/mol.
For GTAAAAGAAATTTTAC ((((((....)))))), in that order: 30.8 °C and -13 kcal/mol.
As to GATCTGCGCGCAGATC ((((((....)))))), in series [1], the Tm was 66.7 °C. Further, in series [2], the folding enthalpy was -50.8 kcal/mol.
For GGGCCCGAAAGGGGACCC ((((((....)))..))), in that order: 65.1 °C and -14.4 kcal/mol.
For GATCGAGTCGTCGATC ((((((....)))))), in that order: 54.9 °C and -35.6 kcal/mol.
For GCGAGGCGAAAGCTTTGC ((.(.((....)).).)), in that order: 51.5 °C and -20.3 kcal/mol.
Turning to GCTGCACCGAAAGGTAGC (((..(((....)))))), the Tm in series [1] came to 49.2 °C. Also, the folding enthalpy in series [2] is -13.4 kcal/mol.
For GGCTTGTCGAAAGACGCC (((..(((....)))))), in that order: 49.9 °C and -18.5 kcal/mol.
On to GTAACTCGAAAGAGTAC (((.(((....)))))), for which the Tm in series [1] came out at 42.4 °C. In series [2], the folding enthalpy is -15 kcal/mol.
For GCTCAGCGAAAGCTAGC (((.(((....)))))), in that order: 49.4 °C and -20 kcal/mol.
For GGACGCGAAAGCGGTCC ((((((....))).))), in that order: 68.8 °C and -21.2 kcal/mol.
For GCCTTCGAAAGAATTGGC ((((((....)))..))), in that order: 37 °C and -22.9 kcal/mol.
As to GCATTGCGAAAGCATCGC ((..(((....)))..)), the Tm in series [1] was found to be 52.9 °C. The folding enthalpy in series [2] was -11.8 kcal/mol.
For TGTGAGAAATCACA (((((....))))), in that order: 38.9 °C and -18.3 kcal/mol.
For GCCCAACGAAAGTTCGGC (((.(((....))).))), the Tm in series [1] was determined as 45.5 °C. Also, the folding enthalpy in series [2] is -29.9 kcal/mol.
For GCCGATGGAAACGTTGGC (((.(.(....).).))), in that order: 43 °C and -25.5 kcal/mol.
For GTCGTTCCGAAAGGAGAC (((..(((....)))))), in that order: 35.1 °C and -22 kcal/mol.
For GATCGTGATGACGATC ((((((....)))))), in series [1], the Tm worked out at 54.4 °C. The folding enthalpy in series [2] is -37.8 kcal/mol.
For GCCAACGAAAGTTAGGGC ((((((....)))..))), in that order: 46.6 °C and -23.5 kcal/mol.
For GGCATCGAAAGATGCGCC ((((((....)))..))), in that order: 57.3 °C and -8.72 kcal/mol.
As for GCCTGCGAAAGCAGCGGC ((((((....)))..))), the Tm in series [1] stood at 61.6 °C. The folding enthalpy in series [2] is -14 kcal/mol.
For GCGAGCCATCGC ((((....)))), in that order: 57.2 °C and -28.4 kcal/mol.
In the case of GCTGTCGAAAGACAAGC ((((((....))).))), the Tm in series [1] was found to be 54.4 °C. Also, the folding enthalpy in series [2] was -27.8 kcal/mol.
For GATCCATTGATGGATC ((((((....)))))), in that order: 53.5 °C and -40.5 kcal/mol.
For GATCCAAAGTTGGATC ((((((....)))))), in that order: 49.8 °C and -35.2 kcal/mol.
Take GTTGCAGGAAACTACAAC ((((.((....)).)))): in series [1], the Tm is 37 °C. Besides, the folding enthalpy in series [2] is -27.6 kcal/mol.
As for GAAGAAGAAATTCTTC ((((((....)))))), the Tm in series [1] stood at 38.1 °C. Further, the folding enthalpy in series [2] was -18.5 kcal/mol.
Turning to GCCAAGCGAAAGCGTTGC ((.(.((....)).).)), in series [1], the Tm turned out to be 40.1 °C. Also, the folding enthalpy in series [2] is -11.6 kcal/mol.
For GTCTTGGGAAACCAAGAC (((((((....))))))), in series [1], the Tm stood at 62.1 °C. In addition, the folding enthalpy in series [2] is -46.4 kcal/mol.
For GCGTATCGAAAGATCGC (((.(((....)))))), in that order: 55.6 °C and -34.2 kcal/mol.
Regarding TATGGGAAACCATA (((((....))))), in series [1], the Tm was 37.2 °C. Further, in series [2], the folding enthalpy was -14.9 kcal/mol.
For GCTGGGCGAAAGCACCGC ((.(.((....)).).)), in that order: 52.7 °C and -20.7 kcal/mol.
For the sequence AACGGGAAACCGTT (((((....))))), the Tm in series [1] turned out to be 50.6 °C. For the same sequence, in series [2], the folding enthalpy was -18.5 kcal/mol.
For GCAAACGAAAGTTGTGC ((((((....))).))), in that order: 43.4 °C and -22.6 kcal/mol.
